Laboratory results taken from ChEMBL document CHEMBL3779892, “Increasing the binding affinity of VEGFR-2 inhibitors by extending their hydrophobic interaction with the active site: Design, synthesis and biological evaluation of 1-substituted-4-(4-methoxybenzyl)phthalazine derivatives” (Eur J Med Chem, 2016).

What was measured:
Assay type in all cases: functional
[1] = test system: NCI-H226; assay: Growth inhibition of human NCI-H226 cells at 10 uM after 48 hrs by sulforhodamine B assay; conditions: NCI-H226, 48 h, read-out: GI
Method in brief: (§1)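 Run at NCI on the 60-line panel. Cells grown in RPMI 1640 with 5% FBS and 2 mM L-glutamine, plated at 5000–40,000 cells/well by doubling time, and held 24 h at 37 °C before dosing. Drug (DMSO stock) given at a single final 10 µM in triplicate wells for 48 h. Adherent cells fixed with cold TCA (10% final), suspension cells with 16% TCA. SRB stain read at 515 nm. Percent growth from Tz, C and Ti.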

[2] = test system: Malme-3M; assay: Growth inhibition of human MALME-3M cells at 10 uM after 48 hrs by sulforhodamine B assay; conditions: read-out: GI; method in brief: as §1
[3] = Growth inhibition of human TK10 cells at 10 uM after 48 hrs by sulforhodamine B assay; conditions: TK-10, 48 h, read-out: GI
Method in brief: (§2)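 NCI-60 panel, adherent cells grown in RPMI 1640 with 5% FBS and 2 mM L-glutamine, plated at 5000–40,000 cells/well and preincubated 24 h at 37 °C, 5% CO2. 10 µM final compound from DMSO stock, triplicate wells, 48 h. Fixed with cold TCA (10% final, 60 min, 4 °C) and stained with 0.4% SRB. Absorbance read at 515 nm; growth calculated against time-zero and control wells.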

[4] = Growth inhibition of human Hs 578T cells at 10 uM after 48 hrs by sulforhodamine B assay; conditions: read-out: GI; method in brief: as §1
[5] = Growth inhibition of human UACC62 cells at 10 uM after 48 hrs by sulforhodamine B assay; conditions: UACC-62, 48 h, read-out: GI; method in brief: as §2
[6] = Growth inhibition of human OVCAR3 cells at 10 uM after 48 hrs by sulforhodamine B assay; conditions: OVCAR-3, 48 h, read-out: GI; method in brief: as §1
[7] = test system: M14; assay: Growth inhibition of human M14 cells at 10 uM after 48 hrs by sulforhodamine B assay; conditions: M14, 48 h, read-out: GI; method in brief: as §1
[8] = test system: ACHN; assay: Growth inhibition of human ACHN cells at 10 uM after 48 hrs by sulforhodamine B assay; conditions: read-out: GI; method in brief: as §1
[9] = Growth inhibition of human LOXIMVI cells at 10 uM after 48 hrs by sulforhodamine B assay; conditions: LOX IMVI, read-out: GI; method in brief: as §1
[10] = Growth inhibition of human HOP62 cells at 10 uM after 48 hrs by sulforhodamine B assay; conditions: HOP-62, 48 h, read-out: GI; method in brief: as §1
[11] = test system: CCRF-CEM; assay: Growth inhibition of human CCRF-CEM cells at 10 uM after 48 hrs by sulforhodamine B assay; conditions: read-out: GI; method in brief: as §1
[12] = Growth inhibition of human SW620 cells at 10 uM after 48 hrs by sulforhodamine B assay; conditions: SW-620, 48 h, read-out: GI; method in brief: as §2
[13] = Growth inhibition of human UO31 cells at 10 uM after 48 hrs by sulforhodamine B assay; conditions: UO-31, 48 h, read-out: GI; method in brief: as §2
[14] = Growth inhibition of human PC3 cells at 10 uM after 48 hrs by sulforhodamine B assay; conditions: PC-3, 48 h, read-out: GI; method in brief: as §1
[15] = test system: MDA-MB-468; assay: Growth inhibition of human MDA-MB-468 cells at 10 uM after 48 hrs by sulforhodamine B assay; conditions: MDA-MB-468, 48 h, read-out: GI; method in brief: as §1
[16] = test system: NCI-H460; assay: Growth inhibition of human NCI-H460 cells at 10 uM after 48 hrs by sulforhodamine B assay; conditions: NCI-H460, 48 h, read-out: GI; method in brief: as §1
[17] = Growth inhibition of human HCT15 cells at 10 uM after 48 hrs by sulforhodamine B assay; conditions: HCT-15, 48 h, read-out: GI; method in brief: as §1
[18] = test system: NCI-H522; assay: Growth inhibition of human NCI-H522 cells at 10 uM after 48 hrs by sulforhodamine B assay; conditions: NCI-H522, 48 h, read-out: GI; method in brief: as §1
[19] = Growth inhibition of human BT549 cells at 10 uM after 48 hrs by sulforhodamine B assay; conditions: BT-549, 48 h, read-out: GI; method in brief: as §1
[20] = test system: 786-0; assay: Growth inhibition of human 786-0 cells at 10 uM after 48 hrs by sulforhodamine B assay; conditions: 786-0, 48 h, read-out: GI; method in brief: as §1
[21] = test system: A549; assay: Growth inhibition of human A549 cells at 10 uM after 48 hrs by sulforhodamine B assay; conditions: A549, 48 h, read-out: GI; method in brief: as §1
[22] = Growth inhibition of human MOLT4 cells at 10 uM after 48 hrs by sulforhodamine B assay; conditions: MOLT-4, 48 h, read-out: GI; method in brief: as §1
[23] = test system: KM12; assay: Growth inhibition of human KM12 cells at 10 uM after 48 hrs by sulforhodamine B assay; conditions: KM12, 48 h, read-out: GI; method in brief: as §1

COc1ccc(Cc2nnc(Nc3ccc(NC(=O)Nc4ccc(Cl)cc4)cc3)c3ccccc23)cc1
inhibition of growth at 10 µM [1]: < 30% | inhibition of growth at 10 µM [2]: < 30% | inhibition of growth at 10 µM [3]: < 30% | inhibition of growth at 10 µM [4]: 75% | inhibition of growth at 10 µM [5]: < 30% | inhibition of growth at 10 µM [6]: < 30% | inhibition of growth at 10 µM [7]: 30% | inhibition of growth at 10 µM [8]: 46% | inhibition of growth at 10 µM [9]: < 30% | inhibition of growth at 10 µM [10]: < 30% | inhibition of growth at 10 µM [11]: 42% | inhibition of growth at 10 µM [12]: < 30% | inhibition of growth at 10 µM [13]: < 30% | inhibition of growth at 10 µM [14]: 31% | inhibition of growth at 10 µM [15]: < 30% | inhibition of growth at 10 µM [16]: 110% | inhibition of growth at 10 µM [17]: 41% | inhibition of growth at 10 µM [18]: 43% | inhibition of growth at 10 µM [19]: 37% | inhibition of growth at 10 µM [20]: 58% | inhibition of growth at 10 µM [21]: 33% | inhibition of growth at 10 µM [22]: 44% | inhibition of growth at 10 µM [23]: 39%

COc1ccc(Cc2nnc(Nc3ccccc3)c3ccccc23)cc1
inhibition of growth at 10 µM [1]: < 30% | inhibition of growth at 10 µM [2]: < 30% | inhibition of growth at 10 µM [3]: < 30% | inhibition of growth at 10 µM [4]: < 30% | inhibition of growth at 10 µM [5]: < 31% | inhibition of growth at 10 µM [6]: < 30% | inhibition of growth at 10 µM [7]: < 30% | inhibition of growth at 10 µM [8]: < 30% | inhibition of growth at 10 µM [9]: < 30% | inhibition of growth at 10 µM [10]: < 30% | inhibition of growth at 10 µM [11]: < 30% | inhibition of growth at 10 µM [12]: < 30% | inhibition of growth at 10 µM [13]: 38% | inhibition of growth at 10 µM [14]: < 30% | inhibition of growth at 10 µM [15]: < 30% | inhibition of growth at 10 µM [16]: < 30% | inhibition of growth at 10 µM [17]: < 30% | inhibition of growth at 10 µM [18]: < 30% | inhibition of growth at 10 µM [19]: < 30% | inhibition of growth at 10 µM [20]: < 30% | inhibition of growth at 10 µM [21]: < 30% | inhibition of growth at 10 µM [22]: < 30% | inhibition of growth at 10 µM [23]: < 30%

COc1ccc(Cc2nnc(Nc3cccc(Cl)c3)c3ccccc23)cc1
inhibition of growth at 10 µM [1]: 35% | inhibition of growth at 10 µM [2]: < 30% | inhibition of growth at 10 µM [3]: < 30% | inhibition of growth at 10 µM [4]: < 30% | inhibition of growth at 10 µM [5]: 39% | inhibition of growth at 10 µM [6]: 34% | inhibition of growth at 10 µM [7]: < 30% | inhibition of growth at 10 µM [8]: 31% | inhibition of growth at 10 µM [9]: < 30% | inhibition of growth at 10 µM [10]: < 30% | inhibition of growth at 10 µM [11]: < 30% | inhibition of growth at 10 µM [12]: < 30% | inhibition of growth at 10 µM [13]: 61% | inhibition of growth at 10 µM [14]: 42% | inhibition of growth at 10 µM [15]: 30% | inhibition of growth at 10 µM [16]: 34% | inhibition of growth at 10 µM [17]: 33% | inhibition of growth at 10 µM [18]: 50% | inhibition of growth at 10 µM [19]: < 30% | inhibition of growth at 10 µM [20]: < 30% | inhibition of growth at 10 µM [21]: 45% | inhibition of growth at 10 µM [22]: 37% | inhibition of growth at 10 µM [23]: < 30%

COc1ccc(Cc2nnc(Nc3ccc(Cl)c(C(F)(F)F)c3)c3ccccc23)cc1
inhibition of growth at 10 µM [1]: 43% | inhibition of growth at 10 µM [2]: < 30% | inhibition of growth at 10 µM [3]: 40% | inhibition of growth at 10 µM [4]: 34% | inhibition of growth at 10 µM [5]: 41% | inhibition of growth at 10 µM [6]: 59% | inhibition of growth at 10 µM [7]: 48% | inhibition of growth at 10 µM [8]: 45% | inhibition of growth at 10 µM [9]: < 30% | inhibition of growth at 10 µM [10]: < 30% | inhibition of growth at 10 µM [11]: 52% | inhibition of growth at 10 µM [12]: < 30% | inhibition of growth at 10 µM [13]: 63% | inhibition of growth at 10 µM [14]: 61% | inhibition of growth at 10 µM [15]: 54% | inhibition of growth at 10 µM [16]: 74% | inhibition of growth at 10 µM [17]: 58% | inhibition of growth at 10 µM [18]: 49% | inhibition of growth at 10 µM [19]: < 30% | inhibition of growth at 10 µM [20]: 41% | inhibition of growth at 10 µM [21]: 62% | inhibition of growth at 10 µM [22]: 69% | inhibition of growth at 10 µM [23]: 52%
